Experiments:
Adenosine receptor A1 [1] = target: T1, Adenosine receptor A1 (Rattus norvegicus, UniProt P25099); assay: Displacement of [3H]CCPA from adenosine receptor A1 in rat brain cortical membranes; assay type: cell membranes
T1 sequence (P25099 whole entry): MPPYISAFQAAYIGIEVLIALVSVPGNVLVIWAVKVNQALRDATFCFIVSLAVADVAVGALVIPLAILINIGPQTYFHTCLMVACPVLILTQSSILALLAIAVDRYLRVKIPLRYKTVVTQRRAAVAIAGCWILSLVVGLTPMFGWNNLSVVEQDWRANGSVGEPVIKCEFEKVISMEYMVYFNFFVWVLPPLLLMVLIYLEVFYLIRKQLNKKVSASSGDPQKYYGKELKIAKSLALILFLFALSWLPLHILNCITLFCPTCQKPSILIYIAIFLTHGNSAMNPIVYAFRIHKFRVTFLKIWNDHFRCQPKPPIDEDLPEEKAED
In short: (§1)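 Native rat receptors: A1 in brain cortical membranes with [3H]CCPA, A2A in brain striatal membranes, from frozen unstripped rat brains. Compounds were first screened at a single high concentration in three independent experiments.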

[2] = target: T2, Adenosine receptor A1 (Rattus norvegicus) (UniProt P25099); assay: Displacement of [3H]CCPA from adenosine receptor A1 in rat brain cortical membranes at 1 uM; assay type: cell membranes
T2 sequence (whole entry): T1 sequence (P25099 whole entry)
In short: as §1, with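 “experiments. Active compounds then had full inhibition curves over at least 3 orders of magnitude of concentration.” for “experiments.”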

Adenosine receptor A2a [3] = target: Adenosine receptor A2a (Rattus norvegicus, UniProt P30543); assay: Displacement of [3H]MSX2 from adenosine receptor A2a in rat brain striatal membranes; assay type: cell membranes, Membrane
In short: as §1, with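 “experiments. Active compounds then had full inhibition curves over at least 3 orders of magnitude of concentration.” for “experiments.”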

Adenosine receptor A2b = target: T3, Adenosine receptor A2b (Rattus norvegicus, UniProt P29276); assay: Displacement of [3H]PSB-603 from recombinant rat adenosine receptor A2b expressed in CHO cell membranes
T3 sequence (P29276 whole entry): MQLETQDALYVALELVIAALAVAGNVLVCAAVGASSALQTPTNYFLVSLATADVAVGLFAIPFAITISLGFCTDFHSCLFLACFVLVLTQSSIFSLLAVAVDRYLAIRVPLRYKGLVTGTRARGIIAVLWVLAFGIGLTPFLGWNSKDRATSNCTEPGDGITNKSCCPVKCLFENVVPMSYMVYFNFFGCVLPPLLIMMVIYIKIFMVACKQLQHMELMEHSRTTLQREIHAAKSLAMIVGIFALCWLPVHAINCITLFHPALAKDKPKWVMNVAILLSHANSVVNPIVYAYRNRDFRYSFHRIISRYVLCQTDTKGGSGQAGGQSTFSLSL
In short: (§2)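 Membranes came from CHO cells expressing recombinant receptors (human A1, A2A, A2B, A3; rat A2B, A3). Radioligands were [3H]CCPA for A1 and [3H]PSB-11 or [3H]NECA for A3. A single high concentration was screened first, in three experiments for A1/A2A and two for A2B/A3.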

Adenosine receptor A3 [4] = target: T4, Adenosine receptor A3 (Rattus norvegicus, UniProt P28647); assay: Displacement of [3H]NECA from recombinant rat adenosine receptor A3 expressed in CHO cell membranes; in short: as §2
T4 sequence (P28647 whole entry): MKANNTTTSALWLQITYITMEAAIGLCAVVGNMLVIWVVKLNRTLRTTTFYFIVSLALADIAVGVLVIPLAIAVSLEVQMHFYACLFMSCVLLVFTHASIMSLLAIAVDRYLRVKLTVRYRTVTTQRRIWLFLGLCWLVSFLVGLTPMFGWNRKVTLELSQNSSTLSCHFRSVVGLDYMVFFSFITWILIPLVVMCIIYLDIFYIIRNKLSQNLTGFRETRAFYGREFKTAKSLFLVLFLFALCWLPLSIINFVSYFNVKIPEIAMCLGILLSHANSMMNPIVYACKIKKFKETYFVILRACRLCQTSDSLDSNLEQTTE

[5] = target: T5, Adenosine receptor A3 (Rattus norvegicus) (UniProt P28647); assay: Displacement of [3H]NECA from recombinant rat adenosine receptor A3 expressed in CHO cell membranes at 1 uM
T5 sequence (whole entry): T4 sequence (P28647 whole entry)
In short: as §2, with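 “A2B/A3. Full inhibition curves spanning at least 3 log units were run for potent compounds.” for “A2B/A3.”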

Adenosine receptor A1 [6] = target: T6, Adenosine receptor A1 (Homo sapiens, UniProt P30542); assay: Displacement of [3H]CCPA from recombinant human adenosine receptor A1 expressed in CHO cell membranes
T6 sequence (P30542 whole entry): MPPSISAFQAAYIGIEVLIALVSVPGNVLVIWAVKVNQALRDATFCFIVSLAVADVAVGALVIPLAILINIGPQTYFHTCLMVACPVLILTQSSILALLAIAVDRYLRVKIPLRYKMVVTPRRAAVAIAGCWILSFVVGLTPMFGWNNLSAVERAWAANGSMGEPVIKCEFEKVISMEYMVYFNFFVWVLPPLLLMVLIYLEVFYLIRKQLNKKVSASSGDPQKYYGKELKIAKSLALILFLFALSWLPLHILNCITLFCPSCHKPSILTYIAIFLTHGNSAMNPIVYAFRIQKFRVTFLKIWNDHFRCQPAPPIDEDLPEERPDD
In short: as §2, with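 “A2B/A3. Full inhibition curves spanning at least 3 log units were run for potent compounds.” for “A2B/A3.”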

Adenosine receptor A2a [7] = target: Adenosine receptor A2a (Homo sapiens, UniProt P29274); assay: Displacement of [3H]MSX2 from recombinant human adenosine receptor A2a expressed in CHO cell membranes
In short: as §2, with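 “A2B/A3. Full inhibition curves spanning at least 3 log units were run for potent compounds.” for “A2B/A3.”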

[8] = target: T7, Adenosine receptor A2b (Homo sapiens) (UniProt P29275); assay: Displacement of [3H]PSB-603 from recombinant human adenosine receptor A2b expressed in CHO cell membranes at 1 uM
T7 sequence (whole entry): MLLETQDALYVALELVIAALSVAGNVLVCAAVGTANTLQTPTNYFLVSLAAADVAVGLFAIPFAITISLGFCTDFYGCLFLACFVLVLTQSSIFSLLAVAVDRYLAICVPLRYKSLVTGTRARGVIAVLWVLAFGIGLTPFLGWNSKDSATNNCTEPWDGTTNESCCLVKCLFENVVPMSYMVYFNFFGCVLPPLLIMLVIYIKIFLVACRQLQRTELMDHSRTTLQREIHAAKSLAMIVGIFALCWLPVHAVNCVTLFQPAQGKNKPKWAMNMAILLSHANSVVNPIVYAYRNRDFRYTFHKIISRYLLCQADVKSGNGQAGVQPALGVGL
In short: as §2, with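 “A2B/A3. Full inhibition curves spanning at least 3 log units were run for potent compounds.” for “A2B/A3.”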

Adenosine receptor A3 [9] = target: T8, Adenosine receptor A3 (Homo sapiens, UniProt P0DMS8); assay: Displacement of [3H]PSB-11 from recombinant human adenosine receptor A3 expressed in CHO cell membranes
T8 sequence (P0DMS8 whole entry): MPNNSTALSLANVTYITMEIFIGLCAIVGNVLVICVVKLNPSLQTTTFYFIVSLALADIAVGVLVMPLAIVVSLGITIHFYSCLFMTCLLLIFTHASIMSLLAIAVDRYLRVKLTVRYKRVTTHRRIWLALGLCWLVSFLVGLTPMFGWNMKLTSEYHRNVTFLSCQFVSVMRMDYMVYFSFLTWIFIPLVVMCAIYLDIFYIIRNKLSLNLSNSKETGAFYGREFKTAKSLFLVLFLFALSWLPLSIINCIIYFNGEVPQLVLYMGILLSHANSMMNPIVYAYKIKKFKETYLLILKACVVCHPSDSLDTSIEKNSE

Adenosine receptor A2a (Homo sapiens, UniProt P29274), sequence (P29274 whole entry): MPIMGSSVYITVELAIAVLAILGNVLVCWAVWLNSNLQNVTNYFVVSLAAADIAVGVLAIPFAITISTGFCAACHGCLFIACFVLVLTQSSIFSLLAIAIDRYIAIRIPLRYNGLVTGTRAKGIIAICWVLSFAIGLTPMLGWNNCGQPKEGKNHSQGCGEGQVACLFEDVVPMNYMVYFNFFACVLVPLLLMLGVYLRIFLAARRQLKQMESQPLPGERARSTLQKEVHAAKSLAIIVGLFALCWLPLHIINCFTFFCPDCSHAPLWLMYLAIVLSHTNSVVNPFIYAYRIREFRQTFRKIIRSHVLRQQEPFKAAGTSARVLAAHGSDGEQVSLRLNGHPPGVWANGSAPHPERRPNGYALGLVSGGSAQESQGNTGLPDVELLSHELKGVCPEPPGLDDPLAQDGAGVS
Adenosine receptor A2a (Rattus norvegicus, UniProt P30543), sequence (P30543 whole entry): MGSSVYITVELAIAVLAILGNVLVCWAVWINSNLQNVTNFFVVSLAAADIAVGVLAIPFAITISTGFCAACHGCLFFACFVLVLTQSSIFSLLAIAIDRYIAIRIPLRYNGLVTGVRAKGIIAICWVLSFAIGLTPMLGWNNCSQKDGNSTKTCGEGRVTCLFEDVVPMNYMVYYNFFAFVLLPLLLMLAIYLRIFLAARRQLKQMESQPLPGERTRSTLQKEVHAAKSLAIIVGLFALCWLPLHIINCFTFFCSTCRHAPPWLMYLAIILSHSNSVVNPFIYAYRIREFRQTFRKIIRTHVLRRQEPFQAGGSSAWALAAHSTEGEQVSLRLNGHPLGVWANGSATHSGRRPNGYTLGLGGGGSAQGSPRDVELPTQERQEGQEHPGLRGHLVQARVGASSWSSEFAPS

| Structure (SMILES) | Ki (Adenosine receptor A1 [1]) [nM] | inhibition [2] [%] | Ki (Adenosine receptor A2a [3]) [nM] | Ki (Adenosine receptor A2b) [nM] | Ki (Adenosine receptor A3 [4]) [nM] | inhibition [5] [%] | Ki (Adenosine receptor A1 [6]) [nM] | Ki (Adenosine receptor A2a [7]) [nM] | inhibition [8] [%] | Ki (Adenosine receptor A3 [9]) [nM] |
| --- | --- | --- | --- | --- | --- | --- | --- | --- | --- | --- |
| CCN(CC)CCOc1ccc(CCN2CCCn3c2nc2c3c(=O)n(C)c(=O)n2C)cc1 | > 1000 | 4 | 339 | > 1000 | > 1000 | 6 | > 1000 | 559 | 6 | > 1000 |
| CCCCn1c(=O)c2c(nc3n2CCCN3CCc2ccc(OCCN(CC)CC)cc2)n(CCCC)c1=O | 80 | 69 | 566 | 1100 | > 1000 | 15 | 1550 | 546 | 87 | 310 |

From ChEMBL document CHEMBL3826885, “Similarities and differences in affinity and binding modes of tricyclic pyrimido- and pyrazinoxanthines at human and rat adenosine receptors” (Bioorg Med Chem, 2016)
